Activity calls are given as the source filed them. The rule behind the calls is not given here.
Assays:
[1] = Cytotoxicity in human HN12 cells assessed as reduction in cell viability incubated for 24 hrs by MTT assay; format: functional, cell-based; settings: HN12, 24 h
Procedure, shortened: (§1)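 HNSCC lines (HN6, HN12, HN13) grown in DMEM with 10% fetal calf serum at 37 °C, 5% CO2, to 70–80% confluence. Seeded, after 24 h exposed to rising compound concentrations for a further 24 h. MTT (5 mg/mL in PBS) added, formazan dissolved in DMSO, absorbance read at 590 nm. IC50 in nM, mean of three independent triplicate experiments ± standard error.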

WSU-HN13 [2] = experiment: Induction of PTEN protein expression in human HN13 cells incubated for 24 hrs by Western blot; format: functional, cell-based
Procedure, shortened: (§2)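 HN13 cells treated 24 h with 1.0 or 10.0 nM compound versus vehicle controls. Lysed in Tris pH 7.5/SDS/β-mercaptoethanol with protease inhibitors at 4 °C, protein quantified by BCA. 30 μg loaded for SDS-PAGE, transferred to PVDF, blocked 1 h in 5% milk, probed for PTEN (and pS6) with GAPDH loading control. HRP chemiluminescent detection.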

[3] = target: T1, Histone deacetylase (Homo sapiens) (UniProt Q13547+O15379+Q9UBN7+Q92769+Q9UQL6+Q8WUI4+Q9BY41+Q96DB2+P56524+Q9UKV0+Q969S8); experiment: Inhibition of HDAC in human HN13 cells assessed as reduction in histone H3 acetylation incubated for 24 hrs by immunofluorescence assay; format: cell-based
Procedure, shortened: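 HN13 on glass coverslips, overnight at 37 °C, then treated 24 h at 1 and 10 nM, TSA as positive control. Fixed in 4% paraformaldehyde, permeabilized with 0.5% Triton X-100, blocked in 3% BSA/PBS. Anti-AcH3 (lys9) primary 2 h, TRITC anti-rabbit 1 h, nuclear counterstain.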

[4] = Cytotoxicity in human HN6 cells assessed as reduction in cell viability incubated for 24 hrs by MTT assay; format: functional, cell-based; settings: HN-6, 24 h; procedure, shortened: as §1
[5] = target: T1, Histone deacetylase (Homo sapiens); experiment: Inhibition of HDAC in human HN13 cells assessed as increase in histone H3 acetylation at 1 nM incubated for 24 hrs by Western blot
184B5 = experiment: Cytotoxicity in human 184B5 cells assessed as reduction in cell viability incubated for 24 hrs by MTT assay; format: cell-based; settings: 184B5, 24 h
Procedure, shortened: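 184B5 immortalized non-cancer breast epithelial cells; cytotoxicity over 24 h drug exposure, evaluated alongside the HNSCC lines; IC50 in nM taken as mean of three independent triplicate experiments ± standard error.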

WSU-HN13 [6] = experiment: Cytotoxicity in human HN13 cells assessed as reduction in cell viability incubated for 24 hrs by MTT assay; format: functional, cell-based; settings: WSU-HN13, 24 h; procedure, shortened: as §1
[7] = Selectivity index, ratio of IC50 for cytotoxicity in human […] cells; format: toxicity, cell-based; settings: HN13 cells and 184B5 cells, read-out: Ratio IC50
Histone deacetylase = experiment: Inhibition of HDAC in human HeLa nuclear extracts incubated for 60 mins using fluorometric substrate by fluorometric assay; format: protein assay
Procedure, shortened: (§3)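 HeLa nuclear extract incubated with compound, assay buffer and acetyl-lysine fluorogenic HDAC substrate for 60 min at 37 °C. Lysine developer then added for a further 30 min at 37 °C. Fluorescence read at ex 370/em 450 nm. Water served as positive control and 20 µM TSA as inhibitor control.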

[8] = target: T1, Histone deacetylase (Homo sapiens); experiment: Ratio of inhibition of HDAC in human HN13 cells assessed as increase in histone H3 acetylation to IC50 for inhibition of HDAC in human HeLa nuclear extracts
WSU-HN13 [9] = experiment: Induction of PTEN protein expression in human HN13 cells assessed as reduction in PI3K/Akt/mTOR signalling by measuring reduction in pS6 protein expression incubated for 24 hrs by Western blot; format: functional, cell-based; procedure, shortened: as §2
[10] = target: T1, Histone deacetylase (Homo sapiens); experiment: Inhibition of HDAC in human HeLa nuclear extracts at 500 uM incubated for 60 mins using fluorometric substrate by fluorometric assay; format: protein assay; procedure, shortened: as §3

Compound	IC50 [1] [nM]	Activity (WSU-HN13 [2])	inhibition [3]	IC50 [4] [nM]	inhibition [5]	IC50 (184B5) [nM]	IC50 (WSU-HN13 [6]) [nM]	selectivity ratio [7]	IC50 (Histone deacetylase) [nM]	Ratio [8]	Activity (WSU-HN13 [9])	inhibition [10] [%]
O=CN/N=C/c1ccc(NS(=O)(=O)c2ccc(-c3ccccc3)cc2)cc1O	5.03	Dose-dependent effect	Dose-dependent effect	4.94	Active	1840	9.85	> 186	292000	10	Dose-dependent effect	–
NC(=O)c1ccc(NS(=O)(=O)c2ccc(-c3ccccc3)cc2)cc1O	4.99	Dose-dependent effect	Dose-dependent effect	4.73	Active	1960	9.66	> 200	–	10	Dose-dependent effect	20

Source: ChEMBL document CHEMBL4130499, “Serendipitous discovery of potent human head and neck squamous cell carcinoma anti-cancer molecules: A fortunate failure of a rational molecular design” (Eur J Med Chem, 2017)
